How the values were obtained:
[1] = Pharmacokinetic analysis in cannulated rat model; assay type: in vivo, Sprague Dawley rats; settings: for observable effects in the animals following dosing: rat pharmacokinetic studies
In short: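 Fasted male Sprague Dawley rats fitted with carotid artery and jugular and/or femoral vein catheters. Dosed iv or orally with 0.2 micron-filtered solutions; automated sampling allowed both routes in the same animal. Plasma separated by centrifugation and stored at -80 °C. Prodrug, 2-ME2 and metabolites quantified by LC-MS/MS against deuterated internal standards. Parameters from non-parametric analysis; animals observed after dosing.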

OE33 cells [2] = experiment: Crystal violet cell proliferation assay; assay type: cell-based; settings: for IC50: Homo sapiens, OE33, 48 h, read-out: IC50, OE33 cell proliferation/viability
OE33 xenograft tumors = experiment: OE33 tumor xenograft in athymic nude mice; assay type: in vivo, athymic nude mice (BALB/c-nu/nu); settings: 12 days; for effect on growth of established OE33 xenograft tumors: 75 mg/kg/day orogastric
OE33 cells [3] = experiment: Phase-contrast cellular morphology of OE33 cells; assay type: cell-based; settings: 48 h
[4] = test system: microtubule network in OE33 cells; experiment: Anti-α-Tubulin immunofluorescence of microtubule network in OE33 cells; assay type: cell-based; settings: 48 h
[5] = oral administration, published literature ref 1, 10-12; cited from earlier work
[6] = test system: microtubule distribution in OE33-tumor xenografts; experiment: Anti-α-Tubulin immunofluorescence of OE33 tumor xenograft sections; assay type: in vivo, athymic nude mice (BALB/c-nu/nu); settings: treated OE33-tumor xenograft sections vs untreated
[7] = Dissolution in sterile water; assay type: physicochemical
[8] = Sprague-Dawley, rat, plasma, iv, 5.21 mg/kg

AUC(0-t) [1, 8]	Cmax [1, 8]	half-life [1, 8]	SMILES	observable effects in the animals following dosing [1]	IC50 (OE33 cells [2])	effect on growth of established OE33 xenograft tumors (OE33 xenograft tumors)	alteration of cellular morphology compared to 2-ME2-PD1 (OE33 cells [3]; 2.5 μM or 5 μM)	microtubule disruption ([4]; 5 μM)	serum bioavailability [5]	IC50 fold higher than 2-ME2 (OE33 cells [2]; OE33 viability, 48 h)	reduction in tumor volume relative to the control group (OE33 xenograft tumors; oral 75 mg/kg/d)	alteration of cellular morphology (OE33 cells [3]; 2.5 μM)	alteration of cellular morphology (OE33 cells [3]; 5 μM)	microtubule disruption ([4]; 2.5 μM)	microtubule distribution and cellular morphology in tumor xenografts [6]	solubility in sterile water [7]
321 ng·h/mL	1220 ng/mL	59 min	COc1cc2c(cc1O)CC[C@@H]1[C@@H]2CC[C@]2(C)[C@@H](O)CC[C@@H]12 [2-ME2, 2-Methoxyestradiol]	no observable effects	~6 µM	inconsistent	much more drastic	totally disrupted	1 - 2%							
			COc1cc2c(cc1OCOP(=O)([O-])[O-])CC[C@@H]1[C@@H]2CC[C@]2(C)[C@@H](OC(C)=O)CC[C@@H]12.[Na+].[Na+] [2-ME2-PD1, disodium (((8R,9S,13S,14S,17S)-17-acetoxy-2-methoxy-13-methyl-7,8,9,11,12,13,14,15,16,17-decahydro-6H-cyclopenta[a]phenanthren-3-yl)oxy)methyl phosphate]	no observable effects	~17 µM	inhibited the growth		significantly disrupted		~3 fold	60 ± 5%	mild to no alterations	atrophy	not very prominent	striking alteration in microtubule distribution	readily dissolves in sterile water

Reference: PMC4729448 (Molecular cancer therapeutics, 2013)
